What was measured:
[1] = system: Respiratory syncytial virus; assay: Antiviral activity against Respiratory syncytial virus infected in human Hep2 cells assessed as inhibition of virus-induced cytopathic effect after 72 hrs by XTT assay; assay type: functional, organism-based; conditions: HEp-2, 72 h
How it was run: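 RSV-induced cytopathic effect inhibition in Hep-2 (human laryngeal carcinoma) cells, run by an established CPE-inhibition procedure. Ribavirin served as the positive control. Values are the mean of three replicate determinations.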

[2] = Cytotoxicity against human Hep2 cells after 48 hrs; assay type: cell-based, HEp-2; conditions: read-out: TC50
[3] = Therapeutic index, ratio of TC50 for human Hep2 cells to IC50 for Respiratory syncytial virus; assay type: cell-based, HEp-2; conditions: read-out: TI

| SMILES | IC50 [1] [µM] | CC50 at 48 h [2] [µM] | selectivity ratio [3] |
| --- | --- | --- | --- |
| CN[C@H](C(=O)O[C@@H]1CC[C@@](C)(/C=C/c2ccc3c(c2O)[C@@](O)(c2ccccc2)[C@H](OC)C(=O)N3)C[C@@H]1C)C(C)C | > 50 |  |  |
| CN[C@H](C(=O)O[C@@H]1CC[C@@](C)(/C=C/c2ccc3c(c2O)[C@@](O)(c2ccccc2)[C@H](OC)C(=O)N3)C[C@H]1C)C(C)C | 0.042 | 22 | 520 |
| CO[C@@H]1C(=O)Nc2ccc(/C=C/[C@]3(C)CCC(=O)[C@H](C)C3)c(O)c2[C@@]1(O)c1ccccc1 | 6.6 | 27 | 4 |
| CO[C@@H]1C(=O)Nc2ccc(/C=C/[C@]3(C)CCC(=O)[C@@H](C)C3)c(O)c2[C@@]1(O)c1ccccc1 [AFLAQUINOLONE A] | > 50 |  |  |
| NC(=O)c1ncn([C@@H]2O[C@H](CO)[C@@H](O)[C@H]2O)n1 [RIBAVIRIN] | 20 | > 3000 | > 150 |

Reference: ChEMBL document CHEMBL3352331, “Anti-respiratory syncytial virus prenylated dihydroquinolone derivatives from the gorgonian-derived fungus Aspergillus sp. XS-20090B15” (J Nat Prod, 2014)
